The values that follow come from ChEMBL document CHEMBL1155062, “Antileishmanial activity screening of 5-nitro-2-heterocyclic benzylidene hydrazides” (Bioorg Med Chem, 2008).

The IC50 is the concentration needed to halve the response being measured. High values mean a need for much substance, low ones inhibition by little substance. By IC90 is commonly meant the point of the concentration-response curve where the effect stands at 90%.

Activity calls are given as the source filed them. No cut-off for these calls is given here. Some results are limits rather than exact numbers.

The subject of the assay is Leishmania donovani. Description: Antileishmanial activity against Leishmania donovani promastigotes after 48 hrs by alamar blue assay. In kind it is functional, organism-based. In a few lines: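 L. donovani promastigotes grown in RPMI 1640 with 10% fetal calf serum at 26 °C. A 3-day-old culture was diluted to 5 × 10⁵ promastigotes/mL. Drug dilutions were made directly in the cell suspension and incubated 48 h at 26 °C.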
`O=C(N/N=C/c1ccc([N+](=O)[O-])s1)c1ccc(F)c(Cl)c1` displayed an IC50 of 1.92 µM and an IC90 of 4.67 µM. As for `O=C(N/N=C/c1ccc([N+](=O)[O-])s1)c1ccc(Cl)c(Cl)c1`, the IC50 is 0.41 µM and the IC90 was 0.87 µM. `COc1cc(C(=O)N/N=C/c2ccc([N+](=O)[O-])o2)ccc1[N+](=O)[O-]` displayed an IC50 of 7.39 µM and an IC90 of 20.2 µM.

Take `CN(C)c1cccc(C(=O)N/N=C/c2ccc([N+](=O)[O-])s2)c1`: the result was inactive. `O=C(N/N=C/c1ccc([N+](=O)[O-])o1)c1ccc(F)c(F)c1` registered an IC50 of 9.49 µM and an IC90 of 25.5 µM. As to `N=C(N)c1ccc(OCCCCCOc2ccc(C(=N)N)cc2)cc1` [PENTAMIDINE], half-maximal inhibition (IC50) required 1.06 µM.

In the case of `Nc1cc(C(=O)N/N=C/c2ccc([N+](=O)[O-])o2)ccc1O`, the IC50 amounted to 27 µM and the 90% effect level (IC90) was put at 97.5 µM. Take `O=C(N/N=C/c1ccc([N+](=O)[O-])o1)c1ccc(Cl)c([N+](=O)[O-])c1`: the result was inactive. Compound `O=C(N/N=C/c1ccc([N+](=O)[O-])s1)c1ccc([N+](=O)[O-])c(O)c1` returned a half-inhibitory concentration (IC50) of 5.45 µM and an IC90 of 18.4 µM. In the case of `CN(C)c1ccc(C(=O)N/N=C/c2ccc([N+](=O)[O-])s2)cc1`, the outcome was inactive. In turn, `O=C(N/N=C/c1ccc([N+](=O)[O-])o1)c1cccc(C(F)(F)F)c1` registered an IC50 of 10.4 µM and an IC90 of 24.1 µM. In the case of `NS(=O)(=O)c1cc(C(=O)N/N=C/c2ccc([N+](=O)[O-])o2)ccc1Cl`, the IC50 was determined as 38.5 µM and it took 88.5 µM to reach the 90% level (IC90). Turning to `COc1cccc(C(=O)N/N=C/c2ccc([N+](=O)[O-])s2)c1`, half-maximal inhibition (IC50) required 8.52 µM and the IC90 came out at 32.8 µM. For the compound `O=C(N/N=C/c1ccc([N+](=O)[O-])o1)c1ccc(Cl)cc1`, the IC50 came to 7.83 µM and the IC90 was found to be 23.8 µM.

`CN(C)c1cccc(C(=O)N/N=C/c2ccc([N+](=O)[O-])o2)c1`: the midpoint of inhibition, the IC50, lay at 7.94 µM and the IC90 was 24.2 µM. `O=C(N/N=C/c1ccc([N+](=O)[O-])s1)c1ccc([N+](=O)[O-])cc1` yielded a concentration for half-maximal inhibition (IC50) of 2.81 µM and a 90% effect concentration (IC90) of 5.31 µM.

On to `O=C(N/N=C/c1ccc([N+](=O)[O-])o1)c1cccc(O)c1`, for which it took 10.2 µM to reach half-maximal inhibition (IC50) and the concentration for an effect of 90% (IC90) was found to be 28 µM. Turning to `COc1cc(C(=O)N/N=C/c2ccc([N+](=O)[O-])s2)ccc1[N+](=O)[O-]`, it took 2 µM to reach half-maximal inhibition (IC50) and the 90% effect level (IC90) was put at 3.91 µM. `Cc1cccc(C(=O)N/N=C/c2ccc([N+](=O)[O-])s2)c1` came in with an IC50 of 4.84 µM and an IC90 of 19 µM. On to `O=C(N/N=C/c1ccc([N+](=O)[O-])o1)c1cccc([N+](=O)[O-])c1`, for which 9.86 µM corresponded to half-maximal inhibition (IC50) and it took 26 µM to reach the 90% level (IC90). In the same order, the values of `COc1ccc(C(=O)N/N=C/c2ccc([N+](=O)[O-])s2)cc1` are 7.21 µM and 26.2 µM. For `COc1ccc(C(=O)N/N=C/c2ccc([N+](=O)[O-])o2)cc1`, half-maximal inhibition (IC50) required 8.99 µM and the 90% effect level (IC90) was put at 25.9 µM. `O=C(N/N=C/c1ccc([N+](=O)[O-])s1)c1cccc(O)c1` came in with a concentration for half-maximal inhibition (IC50) of 2.75 µM and an IC90 of 7.55 µM. In the same order, the values of `COc1cc(C(=O)N/N=C/c2ccc([N+](=O)[O-])s2)ccc1C` are 2.19 µM and 4.39 µM. As for `O=C(N/N=C/c1ccc([N+](=O)[O-])o1)c1ccc(O)cc1` [NIFUROXAZIDE], the IC50 was determined as 2.4 µM and the 90% effect concentration (IC90) stood at 17.8 µM. Consider `Cc1ccc(C(=O)N/N=C/c2ccc([N+](=O)[O-])s2)cc1N`, for which the IC50 was 2.24 µM and the IC90 came to 4.7 µM. For the compound `Cc1cccc(C(=O)N/N=C/c2ccc([N+](=O)[O-])o2)c1`, the midpoint of inhibition, the IC50, lay at 19.8 µM and the IC90 is > 36.6 µM. On to `O=C(N/N=C/c1ccc([N+](=O)[O-])o1)c1ccc(C(F)(F)F)cc1`, for which half-maximal inhibition (IC50) was put at 8.86 µM and the 90% effect level (IC90) was put at 24.4 µM.

As to `O=C(N/N=C/c1ccc([N+](=O)[O-])o1)c1ccccc1`, the half-maximal inhibitory concentration (IC50) is 11.2 µM and the IC90 is 29.7 µM. The matching figures for `O=C(N/N=C/c1ccc([N+](=O)[O-])o1)c1ccc([N+](=O)[O-])cc1`: 6.57 µM and 22.4 µM.

`NS(=O)(=O)c1cc(C(=O)N/N=C/c2ccc([N+](=O)[O-])s2)ccc1Cl` came in with an IC50 of 8.06 µM and a concentration for an effect of 90% (IC90) of 17.2 µM. On to `O=C(N/N=C/c1ccc([N+](=O)[O-])s1)c1cccc(Cl)c1`, for which the half-inhibitory concentration (IC50) turned out to be 2.74 µM and it took 6.78 µM to reach the 90% level (IC90). Compound `COc1ccc(C(=O)N/N=C/c2ccc([N+](=O)[O-])s2)cc1N` returned an IC50 of 4.69 µM and an IC90 of 18.3 µM.

As for `Cc1ccc(C(=O)N/N=C/c2ccc([N+](=O)[O-])s2)cc1`, 4.49 µM corresponded to half-maximal inhibition (IC50) and the IC90 was 7.95 µM. Compound `COc1cc(C(=O)N/N=C/c2ccc([N+](=O)[O-])o2)ccc1C` came in with an IC50 of 8.9 µM and a 90% effect concentration (IC90) of 52.8 µM. As to `O=C(N/N=C/c1ccc([N+](=O)[O-])s1)c1ccccc1`, the IC50 came out at 6.54 µM and the IC90 was 25.4 µM.

Consider `Nc1ccc(C(=O)N/N=C/c2ccc([N+](=O)[O-])o2)cc1`, for which the IC50 was 2.66 µM and the 90% effect level (IC90) was put at 14.6 µM. Turning to `O=C(N/N=C/c1ccc([N+](=O)[O-])o1)c1ccc(Cl)c(Cl)c1`, half-maximal inhibition (IC50) was put at 1.68 µM and it took 26.9 µM to reach the 90% level (IC90).

Take `Cc1ccc(C(=O)N/N=C/c2ccc([N+](=O)[O-])o2)cc1N`: the IC50 came out at 0.62 µM and the concentration for an effect of 90% (IC90) stood at 2.88 µM. Turning to `O=C(N/N=C/c1ccc([N+](=O)[O-])o1)c1ccc([N+](=O)[O-])c(O)c1`, 9.9 µM corresponded to half-maximal inhibition (IC50) and the 90% effect level (IC90) was put at 48.9 µM. In the same order, the values of `O=C(N/N=C/c1ccc([N+](=O)[O-])s1)c1cccc([N+](=O)[O-])c1` are 2.78 µM and 14.3 µM. The matching figures for `Nc1ccc(C(=O)N/N=C/c2ccc([N+](=O)[O-])s2)cc1`: 2.24 µM and > 34.5 µM. Compound `Cc1ccc(C(=O)N/N=C/c2ccc([N+](=O)[O-])o2)cc1` yielded an IC50 of 11 µM and an IC90 of 28.6 µM. The matching figures for `O=C(N/N=C/c1ccc([N+](=O)[O-])s1)c1ccc(C(F)(F)F)cc1`: 0.82 µM and 1.89 µM.

Turning to `O=C(N/N=C/c1ccc([N+](=O)[O-])s1)c1ccc(O)cc1`, the IC50 was 0.89 µM and the concentration for an effect of 90% (IC90) was 4.46 µM. The compound `COc1ccc(C(=O)N/N=C/c2ccc([N+](=O)[O-])o2)cc1N` came in with an IC50 of 16.4 µM and an IC90 of 131 µM. In the case of `O=C(N/N=C/c1ccc([N+](=O)[O-])o1)c1cccc(Cl)c1`, half-maximal inhibition (IC50) required 7.83 µM and it took 24.2 µM to reach the 90% level (IC90). In the same order, the values of `O=C(N/N=C/c1ccc([N+](=O)[O-])s1)c1cccc(C(F)(F)F)c1` are 3.79 µM and 6.41 µM.

`COc1cccc(C(=O)N/N=C/c2ccc([N+](=O)[O-])o2)c1` came in with an IC50 of 10.4 µM and a concentration for an effect of 90% (IC90) of 26.6 µM. `O=C(N/N=C/c1ccc([N+](=O)[O-])o1)c1ccc(F)c(Cl)c1`: the midpoint of inhibition, the IC50, lay at 6.42 µM and the IC90 is 19.2 µM. Consider `O=C(N/N=C/c1ccc([N+](=O)[O-])s1)c1ccc(Cl)cc1`, for which the IC50 stood at 1.26 µM and the 90% effect level (IC90) was put at 4.84 µM. For `Cc1ccc(C(=O)N/N=C/c2ccc([N+](=O)[O-])s2)cc1O`, half-maximal inhibition (IC50) required 2.3 µM and the IC90 was 4.59 µM.

As for `O=C(N/N=C/c1ccc([N+](=O)[O-])s1)c1ccc(F)c(F)c1`, the half-maximal inhibitory concentration (IC50) turned out to be 2.15 µM and the 90% effect level (IC90) was put at 4.92 µM. In the case of `CN(C)c1ccc(C(=O)N/N=C/c2ccc([N+](=O)[O-])o2)cc1`, the outcome was inactive.
